Holding throughout (format): functional, organism-based
The test system of test [1] is Rattus norvegicus. Kind of test: Analgesic activity in Wistar rats assessed as increase in latency of response to pain at 1 mg/kg, ip treated 20 mins after 1 mg/kg, ip NO donor, L-arginine challenge measured after 15 to 45 mins by hot plate test. In short, it runs like this: (§1)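 Male Wistar rats (180–200 g), 12 h light/dark cycle, food and water ad libitum, tested 09.00–12.00, five rats per group. Peptide given i.p. in sterile 0.9% saline. Pretreatment agents (naloxone or L-Arg at 1 mg/kg, L-NAME at 10 mg/kg, i.p.) were given 20 min before the peptide. Readings began 15 min after peptide injection. Hot plate at 55 ± 0.5 °C; latency measured to first paw licking or jump; 30 s cut-off. Mean ± S.E.M., ANOVA, P < 0.05.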
In general terms: Thermal pain tests record how soon the animal reacts.

In test [2] the test system is Rattus norvegicus. As to the kind of experiment: Analgesic activity in Wistar rats assessed as increase in latency of response to pain at 1 mg/kg, ip treated 20 mins after 10 mg/kg, ip NOS inhibitor, L-NAME challenge measured after 15 to 45 mins by hot plate test. In short, it runs like this: as §1
For test [3], the system named is Rattus norvegicus. As to the kind of experiment: Analgesic activity in Wistar rats assessed as increase in mechanical nociceptive threshold at 1 mg/kg, ip treated 20 mins after 1 mg/kg, ip NO donor, L-arginine challenge measured after 15 to 45 mins by paw pressure test. In short, it runs like this: (§2)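 Male Wistar rats (180–200 g), five per group, tested 09.00–12.00. Peptide given i.p. in sterile 0.9% saline. Pretreatment agents (naloxone or L-Arg at 1 mg/kg, L-NAME at 10 mg/kg, i.p.) were given 20 min before the peptide. Readings began 15 min after peptide injection. Randall-Selitto analgesimeter applied pressure to the hind paw; threshold was the pressure (g) eliciting squeak or struggle; 500 g cut-off. Mean ± S.E.M., ANOVA.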

Test [4] deals with Rattus norvegicus. As to the kind of experiment: Analgesic activity in Wistar rats assessed as increase in mechanical nociceptive threshold at 1 mg/kg, ip treated 20 mins after 10 mg/kg, ip NOS inhibitor, L-NAME challenge measured after 15 to 45 mins by paw pressure test. In short, it runs like this:
as §2

Test [5] deals with Rattus norvegicus. Kind of test: Analgesic activity in Wistar rats assessed as increase in latency of response to pain at 1 mg/kg, ip treated 20 mins after 1 mg/kg, ip […] opiate receptor antagonist, naloxone challenge measured after 15 to 30 mins by hot plate test. In short, it runs like this:
as §1

Test [6] has as its system Rattus norvegicus. As to the kind of experiment: Analgesic activity in Wistar rats assessed as increase in mechanical nociceptive threshold at 1 mg/kg, ip treated 20 mins after 1 mg/kg, ip […] opiate receptor antagonist, naloxone challenge measured after 15 to 30 mins by paw pressure test. In short, it runs like this:
as §2

Test [7] deals with Rattus norvegicus. As to the kind of experiment: Analgesic activity in Wistar rats assessed as increase in latency of response to pain at 1 mg/kg, ip measured after 15 to 45 mins by hot plate test. More on the design: dose 1 mg/kg. In short, it runs like this: as §1
The test system of test [8] is Rattus norvegicus. As to the kind of experiment: Analgesic activity in Wistar rats assessed as increase in mechanical nociceptive threshold at 1 mg/kg, ip measured after 15 to 30 mins by paw pressure test. Further details: dose 1 mg/kg. In short, it runs like this:
as §2

The subject of test [9] is Rattus norvegicus. As to the kind of experiment: Analgesic activity in Wistar rats assessed as increase in latency of response to pain at 1 mg/kg, ip measured after 15 mins by hot plate test. Further details: dose 1 mg/kg. In short, it runs like this:
as §1

The subject of test [10] is Rattus norvegicus. As to the kind of experiment: Analgesic activity in Wistar rats assessed as increase in mechanical nociceptive threshold at 1 mg/kg, ip measured after 15 mins by paw pressure test. Further details: dose 1 mg/kg. In short, it runs like this: as §2

Activity calls are given as the source filed them. Residues, ends and D or L forms follow the SMILES beside them.

As to `CC(C)C[C@H](NC(=O)[C@]1(C(F)(F)F)CCCN1)C(=O)NCC(N)=O`, the result in test [1], in test [2], in test [3], in test [4], in [5] and in test [6] was inactive. Also, the result in test [7] was inactive. In test [8], the result was Active.

Take `CC(C)C[C@H](NC(=O)[C@@H]1CCCN1)C(=O)NCC(N)=O` (H-Pro-Leu-Gly-NH2): the outcome in [1], in [2], in [3], in test [4], in test [5] and in test [6] was inactive. The result in test [10] was inactive. The result in test [9] was Active.

For the origin of these results see ChEMBL document CHEMBL2331250, “Synthesis of an MIF-1 analogue containing enantiopure (S)-α-trifluoromethyl-proline and biological evaluation on nociception” (Eur J Med Chem, 2013).
